Measurements published in ChEMBL document CHEMBL1125128, “(1R,3S)-1-(aminomethyl)-3,4-dihydro-5,6-dihydroxy-3-phenyl-1H-2-benzopyran: a potent and selective D1 agonist” (J Med Chem, 1990).
Values joined by “and” are separate entries in the source; they are usually repeats but may differ in a detail not shown here. Identical values can stand only once.

Assays:
D(2) dopamine receptor [1] = molecular target: T1, D(2) dopamine receptor (Rattus norvegicus, UniProt P61169); assay: Formation of cAMP on Dopamine receptor D2 in vitro in rat intermediate lobe; assay type: functional
D(2) dopamine receptor [2] = molecular target: T1, D(2) dopamine receptor; assay: Binding affinity was determined by measuring the ability to displace [125I]N-(p-aminophenethyl)-spiroperidol from Dopamine receptor D2 in rat caudate (in vitro)
Procedure, shortened: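 Homogenized rat caudate was the tissue, and [¹²⁵I]-N-(p-aminophenethyl)spiroperidol was the radioligand displaced. Values are means with the SEM range.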

[3] = molecular target: D(2) dopamine receptor (Rattus norvegicus) (UniProt P61169); assay: Percent intrinsic activity was determined by measuring the formation of cAMP on Dopamine receptor D2 in vitro in rat intermediate lobe; assay type: functional
D(1A) dopamine receptor = D(1A) dopamine receptor (Rattus norvegicus, UniProt P18901); assay: Binding affinity was determined by measuring the ability to displace [125I]SCH-23982 from Dopamine receptor D1 in rat caudate (in vitro)
Procedure, shortened: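 Homogenized rat caudate was used as the tissue source. [¹²⁵I]SCH23982 was the displaced radioligand, and affinity was expressed as Ki. Values are means with the SEM range.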

T1 sequence (P61169 whole entry): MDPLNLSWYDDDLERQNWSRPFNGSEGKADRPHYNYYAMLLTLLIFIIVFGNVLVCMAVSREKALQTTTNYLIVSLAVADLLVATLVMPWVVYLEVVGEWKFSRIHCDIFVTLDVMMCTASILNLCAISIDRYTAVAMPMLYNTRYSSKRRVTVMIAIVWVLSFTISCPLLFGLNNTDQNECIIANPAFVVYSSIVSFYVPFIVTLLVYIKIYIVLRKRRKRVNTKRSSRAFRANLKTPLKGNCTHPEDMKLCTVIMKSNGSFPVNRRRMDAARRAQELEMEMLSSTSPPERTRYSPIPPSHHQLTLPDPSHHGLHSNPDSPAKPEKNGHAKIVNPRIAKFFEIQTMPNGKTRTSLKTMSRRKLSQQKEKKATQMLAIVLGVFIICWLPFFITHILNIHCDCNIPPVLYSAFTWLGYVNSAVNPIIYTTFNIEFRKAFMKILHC
D(2) dopamine receptor (Rattus norvegicus), sequence (P61169 whole entry): as above
D(1A) dopamine receptor, sequence (P18901 whole entry): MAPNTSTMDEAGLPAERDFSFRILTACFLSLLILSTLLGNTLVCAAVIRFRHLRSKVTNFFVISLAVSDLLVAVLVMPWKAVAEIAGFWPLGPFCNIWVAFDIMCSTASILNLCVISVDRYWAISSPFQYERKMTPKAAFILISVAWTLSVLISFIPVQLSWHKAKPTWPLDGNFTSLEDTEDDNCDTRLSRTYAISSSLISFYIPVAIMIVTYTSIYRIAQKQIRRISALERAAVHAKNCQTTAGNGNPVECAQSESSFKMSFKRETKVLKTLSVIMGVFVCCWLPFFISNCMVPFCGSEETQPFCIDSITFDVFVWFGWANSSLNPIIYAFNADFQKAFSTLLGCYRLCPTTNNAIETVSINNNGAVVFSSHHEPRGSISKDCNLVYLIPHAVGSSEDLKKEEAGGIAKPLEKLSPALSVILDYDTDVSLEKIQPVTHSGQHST

Structure (SMILES) | EC50 (D(2) dopamine receptor [1]) | Ki (D(2) dopamine receptor [2]) | IA [3] | Ki (D(1A) dopamine receptor) [nM]
NC[C@H]1O[C@@H](c2ccccc2)Cc2c1ccc(O)c2O | > 10000 nM | > 10000 nM | – | –
NC[C@@H]1O[C@H](c2ccccc2)Cc2c1ccc(O)c2O (stereo in doubt; form 1) [listing 1 of 2 here] | 3910 nM and 10200 nM | 776 nM and 807 nM | – | –
NCC1OCCc2c1ccc(O)c2O (stereo not given) [listing 1 of 3 here] | – | – | 96% | –
NC[C@@H]1O[C@H](c2ccccc2)Cc2c1ccc(O)c2O (stereo in doubt; form 1) [listing 2 of 2 here] | – | – | 101% and 98% | –
NC[C@@H]1O[C@H](c2ccccc2)Cc2c1ccc(O)c2O (stereo in doubt; form 2) [listing 1 of 2 here] | 10200 nM and 3910 nM | 807 nM and 776 nM | – | –
NCC1OCCc2c1ccc(O)c2O (stereo not given) [listing 2 of 3 here] | 2850 nM | 4610 nM | – | 1030
NCC1OCCc2c1ccc(O)c2O (stereo not given) [listing 3 of 3 here] | 2850 nM | 4610 nM | – | 1030
NC[C@@H]1O[C@H](c2ccccc2)Cc2c1ccc(O)c2O (stereo in doubt; form 2) [listing 2 of 2 here] | – | – | 98% and 101% | –
